The source of these data is ChEMBL document CHEMBL1921796, “Synthesis of 6-(het) ary Xylocydine analogues and evaluating their inhibitory activities of CDK1 and CDK2 in vitro” (Bioorg Med Chem, 2011).

In experiment [1] the target is Cyclin-dependent kinase 2/cyclin A (Homo sapiens, UniProt P24941+P20248+P78396). As to the kind of experiment: (§1) Inhibition of CDK2/Cyclin A2 in human HeLa cell extracts using histone H1 as substrate preincubated for 30 mins before substrate addition measured after 15 mins by autoradiography. Particulars: hela; call rule not given here. The class given is protein-complex assay. An outline of the steps:
(§2)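 CDK2 immunoprecipitated (6 h, 4 °C) from 200 µg extract of HeLa cells seeded 24 h and then given 50 µg/ml etoposide in DMEM with 5% newborn calf serum for 12 h. After washing, kinase preincubated 30 min with 0–200 µM inhibitor.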

In experiment [2] the target is Cyclin-dependent kinase 1/cyclin B1 (Homo sapiens, UniProt P06493+P14635). The experiment can be described thus: (§3) Inhibition of CDK1/Cyclin B in human HeLa cell extracts using histone H1 as substrate preincubated for 30 mins before substrate addition measured after 15 mins by autoradiography. The class given is protein-complex assay. To be noted: hela. In outline: (§4)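 HeLa cells seeded for 24 h, then given 80 nM paclitaxel in DMEM with 5% newborn calf serum for 12 h. 200 µg extract immunoprecipitated with anti-CDK1 antibody, 6 h at 4 °C, and washed.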

In experiment [3] the test system is HeLa. As to the kind of experiment: Cell cycle arrest in human HeLa cells assessed as accumulation at G2 phase at 12.5 uM after 72 hrs by DAPI staining-based FACS analysis (reference value: 13.73%). Format: functional.
The target of experiment [4] is Cyclin-dependent kinase 2/cyclin A (Homo sapiens, UniProt P24941). The description is as §1. Format: protein-complex assay. An outline of the steps: as §2
Experiment [5] concerns HeLa. As to the kind of experiment: Cell cycle arrest in human HeLa cells assessed as accumulation at G1/S phase at 12.5 uM after 72 hrs by DAPI staining-based FACS analysis (reference value: 86.27%). The class given is functional.
Experiment [6] has as its target Cyclin-dependent kinase 1/cyclin B1 (Homo sapiens, UniProt P06493). The experiment is described as §3. Format: protein-complex assay. An outline of the steps: as §4
Experiment [7] deals with HeLa. The experiment can be described thus: Cell cycle arrest in human HeLa cells assessed as accumulation at G2 phase at 6.25 uM after 72 hrs by DAPI staining-based FACS analysis (reference value: 13.73%). Format: functional. A general note: Flow cytometry measures light scatter and fluorescence of single cells or particles in a stream.
Experiment [8] has as its system HeLa. As to the kind of experiment: Cell cycle arrest in human HeLa cells assessed as accumulation at G1/S phase at 6.25 uM after 72 hrs by DAPI staining-based FACS analysis (reference value: 86.27%). The class given is functional.

Cyclin-dependent kinase 1/cyclin B1 (Homo sapiens, UniProt P06493), sequence (P06493 whole entry): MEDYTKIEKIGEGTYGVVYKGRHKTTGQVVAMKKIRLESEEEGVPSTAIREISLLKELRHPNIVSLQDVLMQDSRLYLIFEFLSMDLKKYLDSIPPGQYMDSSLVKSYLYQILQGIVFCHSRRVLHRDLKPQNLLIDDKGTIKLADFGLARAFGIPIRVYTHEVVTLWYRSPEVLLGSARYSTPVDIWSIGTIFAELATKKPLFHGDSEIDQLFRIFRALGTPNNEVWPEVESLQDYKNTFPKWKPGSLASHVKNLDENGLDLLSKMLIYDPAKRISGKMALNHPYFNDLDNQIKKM
Cyclin-dependent kinase 1/cyclin B1 (Homo sapiens, UniProt P06493), sequence (P14635 whole entry, further chain): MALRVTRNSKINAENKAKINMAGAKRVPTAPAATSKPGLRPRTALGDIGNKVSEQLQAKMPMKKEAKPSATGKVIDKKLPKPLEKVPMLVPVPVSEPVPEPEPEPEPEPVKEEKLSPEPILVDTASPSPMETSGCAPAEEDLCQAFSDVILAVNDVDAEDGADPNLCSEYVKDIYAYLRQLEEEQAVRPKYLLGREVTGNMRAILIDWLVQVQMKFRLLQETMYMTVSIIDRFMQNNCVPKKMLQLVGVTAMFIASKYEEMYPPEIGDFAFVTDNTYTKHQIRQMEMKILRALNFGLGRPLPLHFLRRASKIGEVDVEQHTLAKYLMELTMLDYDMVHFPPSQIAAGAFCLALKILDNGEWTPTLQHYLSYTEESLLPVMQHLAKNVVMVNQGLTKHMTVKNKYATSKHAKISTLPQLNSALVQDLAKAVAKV
Cyclin-dependent kinase 1/cyclin B1 (Homo sapiens, UniProt P06493+P14635), sequence (P06493 whole entry): as the sequence (P06493 whole entry) above
Cyclin-dependent kinase 1/cyclin B1 (Homo sapiens, UniProt P06493+P14635), sequence (P14635 whole entry): as the sequence (P14635 whole entry, further chain) above

As a reminder, the IC50 is the concentration needed to halve the response being measured. A high value points to a need for much substance. Take `COc1cccc(-c2c(C(N)=O)c3c(N)ncnc3n2[C@H]2O[C@@H](CO)[C@@H](O)[C@@H]2O)c1`: the IC50 result in experiment [1] and in experiment [2] was “Not Active” throughout.
Regarding `CC(C)(C)c1ccc(-c2c(C(N)=O)c3c(N)ncnc3n2[C@H]2O[C@@H](CO)[C@@H](O)[C@@H]2O)cc1`, the half-inhibitory concentration (IC50) result in experiment [1] and in experiment [2] was “Not Active” throughout.
On to `NC(=O)c1c(-c2ccc(Br)s2)n([C@H]2O[C@@H](CO)[C@@H](O)[C@@H]2O)c2ncnc(N)c12`, for which the IC50 result in experiment [1] and in experiment [2] was “Not Active” each time.
For the molecule `COc1ccc(-c2c(C(N)=O)c3c(N)ncnc3n2[C@H]2O[C@@H](CO)[C@@H](O)[C@@H]2O)cc1`, the IC50 result in experiment [1] and in experiment [2] was “Not Active” each time.
As for `NC(=O)c1c(-c2ccc[nH]2)n([C@H]2O[C@@H](CO)[C@@H](O)[C@@H]2O)c2ncnc(N)c12`, the IC50 result in experiment [1] and in experiment [2] was “Not Active” throughout.
`N#Cc1c(-c2ccco2)n([C@H]2O[C@@H](CO)[C@@H](O)[C@@H]2O)c2ncnc(N)c12`: the Activity in experiment [3] came to 7.26%; in experiment [5] it was 92.74%; in experiment [7] it was 14.87%; in experiment [8], 85.13%. Moreover, the IC50 in experiment [4] was 4.8 µM; in experiment [6], > 100 µM.
Take `N#Cc1c(-c2cccs2)n([C@H]2O[C@@H](CO)[C@@H](O)[C@@H]2O)c2ncnc(N)c12`: the Activity in experiment [3] worked out at 0.13%; in experiment [5], 99.87%; in experiment [7], 3.7%; in experiment [8], 96.3%. The IC50 in experiment [4] is 4.6 µM; in experiment [6], > 100 µM.
With `N#Cc1c(-c2ccc(Br)s2)n([C@H]2O[C@@H](CO)[C@@H](O)[C@@H]2O)c2ncnc(N)c12`, the Activity was found to be 0.22% in experiment [3], 99.79% in experiment [5], 13.17% in experiment [7] and 86.83% in experiment [8]. For the same molecule, the IC50 in experiment [4] is 55 µM; in experiment [6], > 100 µM.
Take `CC(C)(C)c1ccc(-c2c(C#N)c3c(N)ncnc3n2[C@H]2O[C@@H](CO)[C@@H](O)[C@@H]2O)cc1`: the IC50 result in experiment [1] and in experiment [2] was “Not Active” each time.
As to `NC(=O)c1c(Br)n([C@H]2O[C@@H](CO)[C@@H](O)[C@@H]2O)c2ncnc(N)c12` [XYLOCYDINE], the IC50 was 0.061 µM in experiment [4] and 0.0014 µM in experiment [6].
For `NC(=O)c1c(-c2cccs2)n([C@H]2O[C@@H](CO)[C@@H](O)[C@@H]2O)c2ncnc(N)c12`, the IC50 entry in experiment [1] and in experiment [2] was “Not Active” throughout.
Turning to `NC(=O)c1c(-c2ccco2)n([C@H]2O[C@@H](CO)[C@@H](O)[C@@H]2O)c2ncnc(N)c12`, the IC50 result in experiment [1] and in experiment [2] was “Not Active” throughout.
Turning to `NC(=O)c1c(-c2cccc(Br)c2)n([C@H]2O[C@@H](CO)[C@@H](O)[C@@H]2O)c2ncnc(N)c12`, the 50% inhibitory concentration (IC50) entry in experiment [1] and in experiment [2] was “Not Active” throughout.
As for `Cc1ccc(-c2c(C#N)c3c(N)ncnc3n2[C@H]2O[C@@H](CO)[C@@H](O)[C@@H]2O)cc1`, the half-inhibitory concentration (IC50) entry in experiment [1] and in experiment [2] was “Not Active” in each case.
As to `Cc1ccc(-c2c(C(N)=O)c3c(N)ncnc3n2[C@H]2O[C@@H](CO)[C@@H](O)[C@@H]2O)cc1`, the half-inhibitory concentration (IC50) entry in experiment [1] and in experiment [2] was “Not Active” throughout.
For `N#Cc1c(-c2cccc(Br)c2)n([C@H]2O[C@@H](CO)[C@@H](O)[C@@H]2O)c2ncnc(N)c12`, the half-inhibitory concentration (IC50) result in experiment [1] and in experiment [2] was “Not Active” in each case.
Take `COc1cccc(-c2c(C#N)c3c(N)ncnc3n2[C@H]2O[C@@H](CO)[C@@H](O)[C@@H]2O)c1`: the half-inhibitory concentration (IC50) entry in experiment [1] and in experiment [2] was “Not Active” throughout.
For `N#Cc1c(Br)n([C@H]2O[C@@H](CO)[C@@H](O)[C@@H]2O)c2ncnc(N)c12`, the concentration for half-maximal inhibition (IC50) result in experiment [1] and in experiment [2] was “Not Active” each time.
On to `NC(=O)c1c(-c2ccc(Br)cc2)n([C@H]2O[C@@H](CO)[C@@H](O)[C@@H]2O)c2ncnc(N)c12`, for which the IC50 result in experiment [1] and in experiment [2] was “Not Active” each time.
For `COc1ccc(-c2c(C#N)c3c(N)ncnc3n2[C@H]2O[C@@H](CO)[C@@H](O)[C@@H]2O)cc1`, the 50% inhibitory concentration (IC50) result in experiment [1] and in experiment [2] was “Not Active” each time.
With `N#Cc1c(-c2ccc[nH]2)n([C@H]2O[C@@H](CO)[C@@H](O)[C@@H]2O)c2ncnc(N)c12`, the IC50 result in experiment [1] and in experiment [2] was “Not Active” each time.
On to `N#Cc1c(-c2ccc(Br)cc2)n([C@H]2O[C@@H](CO)[C@@H](O)[C@@H]2O)c2ncnc(N)c12`, for which the 50% inhibitory concentration (IC50) entry in experiment [1] and in experiment [2] was “Not Active” in each case.
